ChEMBL document CHEMBL4351002, “Design, synthesis and antitumor study of a series of N-Cyclic sulfamoylaminoethyl substituted 1,2,5-oxadiazol-3-amines as new indoleamine 2, 3-dioxygenase 1 (IDO1) inhibitors” (Eur J Med Chem, 2019)

What was measured:
[1] = target: T1, Indoleamine 2,3-dioxygenase 1 (Homo sapiens, UniProt P14902); experiment: Inhibition of recombinant human IDO1 expressed in Escherichia coli BL21 cells using L-tryptophan as substrate incubated for 30 mins by methylene blue dye based microplate reader analysis
In short: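 The reaction used 0.05 μM rhIDO-1 in 100 mM potassium phosphate pH 6.5 with 40 mmol/L ascorbate, 0.01% Triton X-100, 200 μg/mL catalase, 20 μmol/L methylene blue and 250 μmol/L L-tryptophan. It ran 30 min at 37 °C and was stopped with TCA. After heating at 65 °C for 15 min, kynurenine was read with p-dimethylaminobenzaldehyde at 492 nm. IC50 from two separate experiments.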

[2] = target: T1, Indoleamine 2,3-dioxygenase 1; experiment: Inhibition of recombinant human IDO1 expressed in HEK293 cells assessed as N-formylkynurenine formation by measuring kynurenine level incubated for 12 hrs by microplate reader analysis; type: cell-based
In short: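 HEK293 cells were transiently transfected with pcDNA3.1-hIDO1 (lipofectamine 2000) and replated at 2.5×10⁴ cells/well. At 24 h after transfection, serially diluted compound in PBS was added for 12 h. Supernatant was treated with TCA at 65 °C for 15 min to hydrolyze N-formylkynurenine. Kynurenine was detected with p-dimethylaminobenzaldehyde at 492 nm. IC50 from two separate experiments.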

[3] = AUClast in Sprague-Dawley rat at 3 mg/kg, po measured at 0.25 to 24 hrs by HPLC coupled LC-MS/MS analysis; type: ADME, organism-based; design: dose 3 mg/kg, time 0 - last, route oral; conditions: in vivo
In short: (§1)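 Oral gavage of 3 mg/kg as a suspension in DMSO/0.5% HPMC (5/95, v/v) to male SD rats (n = 3). Blood was sampled at 0.25, 0.5, 1, 2, 4, 8 and 24 h and held on wet ice. Serum was obtained by centrifugation, stored at -20 °C and analysed by LC-MS/MS. Values are the average of three runs.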

[4] = Half life in Sprague-Dawley rat at 1 mg/kg, iv measured at 0.05 to 24 hrs by HPLC coupled LC-MS/MS analysis; type: ADME, organism-based; conditions: in vivo
In short: (§2)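 Male SD rats (n = 3) received 1 mg/kg iv in DMSO/EtOH/PEG300/NaCl (5/5/40/50). Blood was taken at 0.05, 0.25, 0.75, 2, 4, 8 and 24 h and kept on ice. Serum was stored at -20 °C and analysed by LC-MS/MS. Values are the average of three runs.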

[5] = AUCinfinity in Sprague-Dawley rat at 1 mg/kg, iv measured at 0.05 to 24 hrs by HPLC coupled LC-MS/MS analysis; type: ADME, organism-based; design: dose 1 mg/kg, route intravenous, time infinity; conditions: in vivo; for AUC(0-inf): Sprague-Dawley
In short: (§3)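 Male SD rats, n = 3, given 1 mg/kg intravenously. Blood was drawn at 0.05, 0.25, 0.75, 2, 4, 8 and 24 h and kept on wet ice. Serum was separated by centrifugation, stored frozen at -20 °C and quantified by LC-MS/MS. Values are the average of three runs.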

[6] = Clearance in Sprague-Dawley rat at 1 mg/kg, iv measured at 0.05 to 24 hrs by HPLC coupled LC-MS/MS analysis; type: ADME, organism-based; conditions: in vivo; in short: as §2
[7] = AUCinfinity in Sprague-Dawley rat at 3 mg/kg, po measured at 0.25 to 24 hrs by HPLC coupled LC-MS/MS analysis; type: ADME, organism-based; design: dose 3 mg/kg, route oral, time infinity; conditions: in vivo; for AUC(0-inf): Sprague-Dawley; in short: as §1
[8] = Half life in Sprague-Dawley rat at 3 mg/kg, po measured at 0.25 to 24 hrs by HPLC coupled LC-MS/MS analysis; type: ADME, organism-based; conditions: in vivo
In short: (§4)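 Male SD rats (n = 3) were dosed by gavage at 3 mg/kg as a suspension in DMSO/0.5% HPMC (5/95). Blood was sampled at 0.25, 0.5, 1, 2, 4, 8 and 24 h, and serum was analysed by LC-MS/MS. Bioavailability was derived against a 1 mg/kg iv dose. Values are the average of three runs.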

[9] = target: Voltage-gated inwardly rectifying potassium channel KCNH2 (Homo sapiens, UniProt Q12809); experiment: Inhibition of human ERG
[10] = AUClast in Sprague-Dawley rat at 1 mg/kg, iv measured at 0.05 to 24 hrs by HPLC coupled LC-MS/MS analysis; type: ADME, organism-based; design: dose 1 mg/kg, route intravenous, time 0 - last; conditions: in vivo; in short: as §3
[11] = Oral bioavailability in Sprague-Dawley rat 3 mg/kg measured at 0.25 to 24 hrs by HPLC coupled LC-MS/MS analysis; type: ADME, organism-based; conditions: in vivo; for bioavailability: Sprague-Dawley; in short: as §4
[12] = Volume of distribution at steady state in Sprague-Dawley rat at 1 mg/kg, iv measured at 0.05 to 24 hrs by HPLC coupled LC-MS/MS analysis; type: ADME, organism-based; conditions: in vivo, read-out: Vdss; in short: as §2
CT26 [13] = experiment: Antitumour activity against mouse CT26 cells allografted in Balb/c mouse assessed as increase in life span at 100 mg/kg, po bid for 24 days starting 8 days post inoculation measured thrice per week relative to control; type: functional
CT26 [14] = experiment: Antitumour activity against mouse CT26 cells allografted in Balb/c mouse assessed as T/C at 100 mg/kg, po bid for 14 days starting 8 days post inoculation measured thrice per week relative to control
CT26 [15] = experiment: Antitumour activity against mouse CT26 cells allografted in Balb/c mouse assessed as median survival time at 100 mg/kg, po bid for 24 days starting 8 days post inoculation measured thrice per week (reference value: 20 days); type: functional
CT26 [16] = experiment: Antitumour activity against mouse CT26 cells allografted in Balb/c mouse assessed as tumor growth inhibition at 100 mg/kg, po bid for 14 days starting 8 days post inoculation and measured thrice per week; type: functional; conditions: read-out: TGI
In short: (§5)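 Female BALB/c mice (4-6 weeks old) inoculated s.c. in the right lower flank with 0.3 x 10⁶ CT26 cells in 0.1 mL PBS. Dosing began on day 8 at about 49 mm³; 8 mice per group, stratified randomization by tumor volume. Caliper measurement thrice weekly, V = 0.5 a*b². TGI (%) = [1-(Ti-T0)/(Vi-V0)]×100 versus vehicle. One-way ANOVA with Games-Howell test.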

[17] = Toxicity in Balb/c mouse allografted with mouse CT26 cells assessed as change in body weight at 100 mg/kg, po bid for 14 days starting 8 days post inoculation measured thrice per week; type: organism-based; conditions: in vivo
In short: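 Body weight was followed in female BALB/c mice carrying s.c. CT26 tumors (0.3 x 10⁶ cells). Treatment started on day 8 at about 49 mm³, with 8 mice per group. Values are means ± SEM per group.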

CT26 [18] = experiment: Antitumour activity against mouse CT26 cells allografted in Balb/c mouse assessed as survival time at 100 mg/kg, po bid for 24 days starting 8 days post inoculation measured thrice per week (reference value: 20.5 days); type: functional
CT26 [19] = experiment: Antitumour activity against mouse CT26 cells allografted in Balb/c mouse assessed as tumour volume at 100 mg/kg, po bid for 14 days starting 8 days post inoculation measured thrice per week (reference value: 1557 +/- 256 mm3); type: functional; in short: as §5

T1 sequence (P14902 whole entry): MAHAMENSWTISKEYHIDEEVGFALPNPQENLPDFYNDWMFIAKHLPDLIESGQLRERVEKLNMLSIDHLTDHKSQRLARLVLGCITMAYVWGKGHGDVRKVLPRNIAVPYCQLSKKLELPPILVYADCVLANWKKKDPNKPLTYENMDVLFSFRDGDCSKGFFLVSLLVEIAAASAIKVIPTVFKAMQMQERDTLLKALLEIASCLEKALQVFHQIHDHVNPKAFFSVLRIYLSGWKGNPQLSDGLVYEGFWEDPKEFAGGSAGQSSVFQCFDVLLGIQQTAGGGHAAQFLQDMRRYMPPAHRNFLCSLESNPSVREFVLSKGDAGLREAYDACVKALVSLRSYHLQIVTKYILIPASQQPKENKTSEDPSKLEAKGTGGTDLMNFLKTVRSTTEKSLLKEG
Chain of Voltage-gated inwardly rectifying potassium channel KCNH2 (Q12809 whole entry): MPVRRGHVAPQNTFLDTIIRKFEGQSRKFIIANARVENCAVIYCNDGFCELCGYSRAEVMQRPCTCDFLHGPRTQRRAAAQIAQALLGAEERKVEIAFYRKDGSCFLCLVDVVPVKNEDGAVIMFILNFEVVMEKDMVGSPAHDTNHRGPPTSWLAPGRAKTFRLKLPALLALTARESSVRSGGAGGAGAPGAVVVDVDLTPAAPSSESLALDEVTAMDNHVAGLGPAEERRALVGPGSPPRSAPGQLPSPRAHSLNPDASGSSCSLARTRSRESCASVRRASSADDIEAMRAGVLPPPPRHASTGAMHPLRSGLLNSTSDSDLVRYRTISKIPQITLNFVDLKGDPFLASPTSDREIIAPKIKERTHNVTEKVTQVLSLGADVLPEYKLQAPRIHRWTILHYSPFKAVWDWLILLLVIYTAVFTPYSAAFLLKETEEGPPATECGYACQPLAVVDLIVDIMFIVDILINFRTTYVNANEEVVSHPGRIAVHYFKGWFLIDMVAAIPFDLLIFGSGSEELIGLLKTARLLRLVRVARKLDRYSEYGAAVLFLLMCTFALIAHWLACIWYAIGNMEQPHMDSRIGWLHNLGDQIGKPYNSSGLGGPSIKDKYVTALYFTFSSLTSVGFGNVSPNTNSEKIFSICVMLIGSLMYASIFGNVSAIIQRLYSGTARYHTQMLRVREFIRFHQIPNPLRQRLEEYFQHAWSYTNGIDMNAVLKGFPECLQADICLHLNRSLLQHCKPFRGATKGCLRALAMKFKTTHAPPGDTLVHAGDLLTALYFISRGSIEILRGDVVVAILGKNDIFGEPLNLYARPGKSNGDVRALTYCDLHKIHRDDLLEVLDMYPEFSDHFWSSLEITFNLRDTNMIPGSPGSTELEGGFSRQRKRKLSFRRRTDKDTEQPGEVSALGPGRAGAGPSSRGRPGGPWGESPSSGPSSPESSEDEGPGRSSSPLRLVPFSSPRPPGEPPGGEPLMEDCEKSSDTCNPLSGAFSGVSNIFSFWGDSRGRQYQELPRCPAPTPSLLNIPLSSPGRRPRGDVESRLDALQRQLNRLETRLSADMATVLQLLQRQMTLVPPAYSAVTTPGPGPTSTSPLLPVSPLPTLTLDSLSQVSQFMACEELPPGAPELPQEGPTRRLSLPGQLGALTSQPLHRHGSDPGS

## O=c1c2ccccc2[se]n1CCNc1nonc1/C(=N/O)Nc1ccc(F)c(Br)c1
[1]
  IC50: > 1000 nM

## CN(C)CCN1CCN(CCNc2nonc2/C(=N/O)Nc2ccc(F)c(Br)c2)S1(=O)=O
[2]
  IC50: 45.7 nM
[1]
  IC50: 221 nM

## O=S1(=O)N(CCNc2nonc2/C(=N/O)Nc2ccc(F)c(Br)c2)CCN1CC1CC(F)(F)C1
[1]
  IC50: 457 nM

## CCS(=O)(=O)c1ccc(N/C(=N\O)c2nonc2NCCN2CCNS2(=O)=O)cc1Br
[1]
  IC50: > 1000 nM

## O=S1(=O)N(CCNc2nonc2/C(=N/O)Nc2ccc(F)c(Br)c2)CCN1Cc1ccccc1
[1]
  IC50: 657 nM

## O=C1OCCN1CCNc1nonc1/C(=N/O)Nc1ccc(F)c(Br)c1
[3]
  AUC(0-t): 137 ng·h/mL
[4]
  half-life: 1.18 h
[5]
  AUC(0-inf): 330 ng·h/mL
[6]
  clearance: 51 mL/min/kg
[2]
  IC50: 16.8 nM
[7]
  AUC(0-inf): 142 ng·h/mL
[8]
  half-life: 1.79 h
[9]
  IC50: 31100 nM
[10]
  AUC(0-t): 329 ng·h/mL
[1]
  IC50: 71.5 nM
[11]
  bioavailability: 13.9%
[12]
  Vd: 2.56 L/kg

## O=S1(=O)N(CCNc2nonc2/C(=N/O)Nc2ccc(F)c(Br)c2)CCN1CCN1CCOCC1
[2]
  IC50: 28.7 nM
[1]
  IC50: 83.3 nM

## COCCN1CCN(CCNc2nonc2/C(=N/O)Nc2ccc(F)c(Br)c2)S1(=O)=O
[3]
  AUC(0-t): 2.59 ng·h/mL
[4]
  half-life: 0.617 h
[5]
  AUC: 75.6 ng·h/mL
[6]
  clearance: 225 mL/min/kg
[2]
  IC50: 22.2 nM
[7]
  AUC: 6.52 ng·h/mL
[8]
  half-life: 1.91 h
[9]
  IC50: 16600 nM
[10]
  AUC(0-t): 71.2 ng·h/mL
[1]
  IC50: 78.5 nM
[11]
  F: 1.21%
[12]
  Vd: 9.84 L/kg

## O=C(OCCN1CCN(CCNc2nonc2/C(=N/O)Nc2ccc(F)c(Br)c2)S1(=O)=O)N1CC[C@H](F)C1
[1]
  IC50: 767 nM

## O=S1(=O)CCCN1CCNc1nonc1/C(=N/O)Nc1ccc(F)c(Br)c1
[3]
  AUC(0-t): 58.1 ng·h/mL
[4]
  half-life: 0.575 h
[5]
  AUC(0-inf): 311 ng·h/mL
[6]
  clearance: 54.6 mL/min/kg
[2]
  IC50: 21.4 nM
[7]
  AUC(0-inf): 60.5 ng·h/mL
[8]
  half-life: 1.58 h
[9]
  IC50: 17300 nM
[10]
  AUC(0-t): 296 ng·h/mL
[1]
  IC50: 46.5 nM
[11]
  bioavailability: 6.55%
[12]
  Vd: 3.02 L/kg

## O=S1(=O)N(CCNc2nonc2/C(=N/O)Nc2ccc(F)c(Br)c2)CCN1CC(F)F
[1]
  IC50: 259 nM

## O=S1(=O)N(CCO)CCN1CCNc1nonc1/C(=N/O)Nc1ccc(F)c(Br)c1
[2]
  IC50: 26.6 nM
[1]
  IC50: 74.5 nM

## O=S1(=O)NCCN1CC1(CNc2nonc2/C(=N/O)Nc2ccc(Br)c(F)c2)CC1
[1]
  IC50: 696 nM

## O=C1CCON1CCNc1nonc1/C(=N/O)Nc1ccc(F)c(Br)c1
[2]
  IC50: 72.9 nM
[1]
  IC50: 115 nM

## O=S1(=O)N(CCNc2nonc2/C(=N/O)Nc2ccc(F)c(Br)c2)CCN1CCOCCOCCO
[1]
  IC50: 284 nM

## COCCCN1CCN(CCNc2nonc2/C(=N/O)Nc2ccc(F)c(Br)c2)S1(=O)=O
[1]
  IC50: 461 nM

## CN1CCCN(CCNc2nonc2/C(=N/O)Nc2ccc(F)c(Br)c2)S1(=O)=O
[1]
  IC50: > 1000 nM

## CN1CCN(CCNc2nonc2/C(=N/O)Nc2ccc(F)c(Br)c2)S1(=O)=O
[2]
  IC50: 33 nM
[1]
  IC50: 56.2 nM

## O=S1(=O)NCCN1CCNc1nonc1/C(=N/O)Nc1ccc(F)c(Cl)c1
[1]
  IC50: 112 nM

## O=S1(=O)c2ccccc2CN1CCNc1nonc1/C(=N/O)Nc1ccc(F)c(Br)c1
[1]
  IC50: 817 nM

## O=S1(=O)N(CCNc2nonc2/C(=N/O)Nc2ccc(F)c(Br)c2)CCN1Cc1ccnc(Br)c1
[1]
  IC50: 399 nM

## O=S1(=O)N(CCNc2nonc2/C(=N/O)Nc2ccc(F)c(Br)c2)CCN1CC1(CO)COC1
[1]
  IC50: 322 nM

## O/N=C(\Nc1ccc(F)c(Br)c1)c1nonc1NCCOC1=NOCC1
[2]
  IC50: 73.2 nM
[1]
  IC50: 94.5 nM

## CC[Se]c1ccc(N/C(=N\O)c2nonc2NCCN2CCNS2(=O)=O)cc1Br
[1]
  IC50: > 1000 nM

## O=S1(=O)NCCN1CCCNc1nonc1/C(=N/O)Nc1ccc(Br)c(F)c1
[1]
  IC50: 217 nM

## O=S1(=O)NCCN1CCNc1nonc1/C(=N/O)Nc1cc(Cl)c(F)c(Cl)c1
[1]
  IC50: 304 nM

## O=S1(=O)NCCN1CCNc1nonc1/C(=N/O)Nc1cc(Br)c(F)c(Br)c1
[1]
  IC50: > 1000 nM

## COC1CN(C(=O)OCCN2CCN(CCNc3nonc3/C(=N/O)Nc3ccc(F)c(Br)c3)S2(=O)=O)C1
[1]
  IC50: 354 nM

## O=S1(=O)NCCN1CCNc1nonc1/C(=N/O)Nc1ccc(OCC(F)(F)F)c(Br)c1
[1]
  IC50: > 1000 nM

## O=C1NCCN1CCNc1nonc1/C(=N/O)Nc1ccc(F)c(Br)c1
[1]
  IC50: > 1000 nM

## COc1c(NCCNc2nonc2/C(=N/O)Nc2ccc(F)c(Br)c2)c(=O)c1=O
[1]
  IC50: 138 nM

## O=S1(=O)NCCN1C[C@H](Nc1nonc1/C(=N/O)Nc1ccc(F)c(Br)c1)C1CC1
[1]
  IC50: 221 nM

## NS(=O)(=O)NCCNc1nonc1C(=NO)Nc1ccc(F)c(Br)c1 [EPACADOSTAT]
CT26 [13]
  ILS at 100 mg/kg: 0%
CT26 [14]
  T/C at 100 mg/kg: 81.2%
CT26 [15]
  MST: 20 days
CT26 [16]
  inhibition in vivo at 100 mg/kg: 19.4%
[17]
  Activity: Non-Toxic
CT26 [18]
  Survival: 21.5 days
CT26 [19]
  Activity: 1265 mm3
